Sampled rows, rich in hits. Any-hit rate of the full collection: about 1.8%.
HNF4A DNA FP – change in binding of human HNF4A to DNA, primary screen, biochemical, fluorescence polarization, FITC-DNA; Hepatocyte nuclear factor 4-alpha (Homo sapiens), P41235; 1 h; activity change, % at 10 µM; 0.3% of 360,000 active; in the data active = activity change above about 30%, passing the limit was not always enough
TPT1 inhibitor – Candida albicans TPT1 enzyme inhibitors, primary screen, biochemical, fluorescence polarization; tRNA 2'-phosphotransferase TPT1 (Candida albicans SC5314); recombinant caTPT1, FP RNA substrate dephosphorylation; inhibition, % at 5 µM; 0.81% of 300,000 active; AID 1962, 2009;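 active = inhibition above the mean of all tested compounds plus 3 SD, set per screening campaign, cut at about 24% in these data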
CSN inh – inhibitors of CSN-mediated cullin deneddylation, primary screen, biochemical, fluorescence polarization, uHTS; COP9 signalosome complex subunit 5 (Homo sapiens), Q92905; Purified CSN, SCF-Nedd8-OG deneddylation; inhibition, % at 12.5 µM; 0.38% of 360,000 active; AID 651999, 2013;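 active = pattern-corrected inhibition above about 35%, with an unprinted fluorescence ratio check between 0.5 and 1.5, limit read from the data, passing the limit was not always enough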
Target sequence (Q92905 whole entry, looked up, one chain of several): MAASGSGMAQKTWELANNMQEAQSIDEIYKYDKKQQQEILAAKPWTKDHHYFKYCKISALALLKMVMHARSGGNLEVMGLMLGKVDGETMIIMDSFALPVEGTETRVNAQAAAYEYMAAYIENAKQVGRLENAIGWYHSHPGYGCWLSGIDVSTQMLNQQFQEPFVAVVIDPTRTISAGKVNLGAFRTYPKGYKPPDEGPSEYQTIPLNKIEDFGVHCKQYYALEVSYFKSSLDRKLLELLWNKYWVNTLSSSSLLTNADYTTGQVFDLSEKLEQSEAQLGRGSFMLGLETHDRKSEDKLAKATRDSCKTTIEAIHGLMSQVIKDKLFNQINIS
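test system = HEK293T-derived human Csn5 enzyme | amount = 0.24 nM Csn5 enzyme, final concentration | medium = Tris/NaCl/DTT buffer, pH 7.5 | schedule = 90 min reaction at room temperature | signal = FP | evaluation = inhibition of Csn5 cleavage, % | compound dosing = single dose of 12.5 µM compound with 0.25% DMSO | probe or stimulus = 10 nM SCFSkp2-Nedd8OG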
Rpn11 block – Rpn11 (PSMD14) deubiquitinase inhibitors, primary screen, biochemical, fluorescence polarization, uHTS; 26S proteasome non-ATPase regulatory subunit 14 (Homo sapiens), O00487; human 26S proteasome, Ub4-pepOG fluorescence polarization; 20S core pre-blocked with epoxomicin; calls only at 20 µM; 0.59% of 360,000 active; AID 588493, 2011;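 active = inhibition at 20 µM, scaled to each plate's controls, above about 33%, limit read from the data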
SUMO HTRF inh – inhibitors of in vitro SUMOylation cascade, primary screen, biochemical, HTRF, uHTS | inhibition, % at 35 µM | AID 2006, 2009 | 0.36% of 290,000 active | HTRF SUMOylation assay, SAE1/SAE2 + UBC9 | SUMO-conjugating enzyme UBC9 (Homo sapiens), P63279; in the data active = inhibition above about 50%, passing the limit was not always enough
Target sequence (P63279 whole entry, looked up): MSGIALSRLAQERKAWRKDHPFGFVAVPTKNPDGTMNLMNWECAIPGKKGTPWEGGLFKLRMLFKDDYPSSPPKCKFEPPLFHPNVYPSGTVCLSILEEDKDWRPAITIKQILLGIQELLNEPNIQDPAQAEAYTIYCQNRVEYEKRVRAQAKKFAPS
SENP1 FRET inh – human SENP1 catalytic domain inhibitors, primary screen, biochemical, FRET, uHTS; 0.21% of 360,000 active; recombinant SENP1 catalytic domain, CyPet-SUMO1-YPet FRET cleavage; inhibition, % at 10 µM; Sentrin-specific protease 1 (Homo sapiens), Q9P0U3; AID 624204, 2012;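 active = inhibition at least 30% at 10 µM, raw YFP signal under a set limit, fluorescence ratio 0.5 to 1.5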
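Test system: hSENP1 catalytic domain, recombinant; Amount: 20 pM final SENP1 enzyme; Medium: Tris pH 8 buffer plus EDTA, NaCl, BME, BSA, NP40, catalase; Schedule: 50 min enzyme reaction, room temperature, light-protected; Technique: FRET fluorescence in CFP and YFP emission channels; Controls: no-enzyme wells low, DMSO-plus-enzyme wells high control.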
CSN deneddyl val – Csn5 deneddylation inhibitors, confirmation, biochemical, fluorescence polarization, single concentration, SCF-Nedd8OG substrate. inhibition, % at 16.6 µM. AID 720654, 2013. Csn5 deneddylation of SCF-Nedd8OG, 90 min. shares compounds with CSN inh. 62% of 540 active; in the data active = inhibition above about 50%
MMP-2 counter – MMP-2 protease inhibition counter-screen, confirmation, counter-screen for CSN deneddylation inhibitor project, biochemical, fluorescence, single concentration; shares compounds with CSN inh; recombinant MMP-2, FRET substrate fluorescence, 60 min; inhibition, % at 16.6 µM; 33% of 540 active;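 active = corrected plate-normalized z-score of 5 or more, or -5 or less, or inhibition of 15% or more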
Thrombin cntr – counter-screen for CSN deneddylation inhibitors: bovine thrombin inhibition; shares compounds with CSN inh; bovine thrombin cleavage of Ub4-pepOG, fluorescence polarization; inhibition, % at 16.6 µM; 49% of 540 active; AID 720656;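 active = inhibition at or above a set limit, with a fluorescence interference ratio between 0.5 and a set maximum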
Hits are given with their value; 0 = inactive; - = no result given; + = active, no number.

SMILES | HNF4A DNA FP | TPT1 inhibitor | CSN inh | Rpn11 block | SUMO HTRF inh | SENP1 FRET inh | CSN deneddyl val | MMP-2 counter | Thrombin cntr
O=C1C(=O)c2c(ccc3ccccc23)-c2ccccc21 | 0 | - | 40 | 0 | - | 0 | 84 | 0 | 0
Cc1csc(NC(=O)CCC(=O)N(CC(=O)NC2CCCCC2)c2ccccc2)n1 | 0 | 0 | 0 | 0 | 0 | 0 | - | - | -
COc1ccc(CC(=O)Nc2ccc(-c3cn4cccc(C)c4n3)cc2)cc1OC | 0 | 0 | 0 | 0 | 0 | 0 | - | - | -
Cc1cc(C(=O)O)ccc1-c1ccc(/C=C2\NC(=O)N(Cc3ccc(F)cc3)C2=O)o1 | 0 | 0 | 36 | 0 | 0 | 0 | - | 17 | 16
O=C1C2C(C(=O)N1/N=C/c1cc([N+](=O)[O-])c(O)cc1O)C1C=CC2C12CC2 (stereo not given) | 0 | 0 | 36 | 0 | 0 | 0 | 0 | 17 | 0
CC(=O)Nc1ccc(S(=O)(=O)N[C@@H](C)C(=O)OCC(=O)NC2CCCC2)cc1 | 0 | - | 0 | 0 | - | 0 | - | - | -
CC(=O)N1c2ccc(Cl)cc2C2C=CCC2C1c1cccc2ccccc12 (stereo not given) | 0 | 0 | 0 | 0 | 0 | 0 | - | - | -
CCCc1ccc(O)c(N=Cc2cc(Br)cc(OCC)c2O)c1 | 0 | 0 | 38 | 0 | 0 | 0 | 89 | 0 | 46
COc1cc(NCCCCCCN)c2ncccc2c1OC | 0 | - | 86 | 0 | - | 0 | - | 0 | 0
COc1cc(/C=C2/C(=O)N(c3ccc(Br)cc3)N=C2C)cc([N+](=O)[O-])c1O | - | 0 | - | - | 0 | - | - | - | -
CN(C)S(=O)(=O)c1cc(NC(=O)CN2CCc3ccccc32)ccc1Cl | 0 | 0 | 0 | 0 | 0 | 0 | - | - | -
CC1=C(C(=O)OC(C)C)C(c2ccc(Cl)cc2)n2c(s/c(=C\c3ccc(OCC(=O)O)cc3)c2=O)=N1 (stereo not given) | 0 | - | 84 | - | 0 | 0 | 0 | 0 | 0
CCOC(=O)C1=C(c2ccccc2)N=c2sc(=Cc3cc(OC)c(OC)c(OC)c3)c(=O)n2C1c1cccs1 (stereo not given) | 0 | - | 0 | 0 | - | 0 | - | - | -
C=CCn1c(O)c(N=Nc2ccccc2O)c2ccccc21 | 84 | - | 47 | - | - | 0 | + | 0 | 33
Cc1ccc(C)c(S(=O)(=O)Nc2ccc3oc(C)c(C(=O)O)c3c2)c1 | 0 | 0 | 40 | 0 | 0 | 0 | 0 | 0 | 0
COc1ccc(OC)c(C(=O)N/N=C/c2ccccn2)c1 | 0 | 0 | 0 | 0 | 0 | 0 | - | - | -
CCCC(=O)N1CC2(C)CN(C(=O)CCC)CC(CCC)(C1)C2=O | 0 | 0 | 0 | 0 | 0 | 0 | - | - | -
CSc1nnc(N2C(=O)C(O)=C(C(=O)c3ccco3)C2c2ccc(F)cc2)s1 (stereo not given) | 0 | 0 | 0 | 0 | 0 | 0 | - | - | -
CCOc1ccc(/C=C2\SC(=S)NC2=O)cc1OC | 0 | 0 | 0 | 0 | 0 | 0 | - | - | -
Nc1cccc2cc(S(=O)(=O)O)ccc12 | 0 | - | 37 | 0 | - | 0 | 67 | 0 | 0
Fc1ccc(-c2nc3ccncc3[nH]2)cc1 | 0 | 0 | 0 | 0 | 0 | 0 | - | - | -
